Key:
[1] = biological target: T1, Adenosine receptor A1 (Homo sapiens) (UniProt P30542); assay: Displacement of [3H]DPCPX from human adenosine A1 receptor expressed in CHO cell membranes at 1 uM
T1 sequence (whole entry): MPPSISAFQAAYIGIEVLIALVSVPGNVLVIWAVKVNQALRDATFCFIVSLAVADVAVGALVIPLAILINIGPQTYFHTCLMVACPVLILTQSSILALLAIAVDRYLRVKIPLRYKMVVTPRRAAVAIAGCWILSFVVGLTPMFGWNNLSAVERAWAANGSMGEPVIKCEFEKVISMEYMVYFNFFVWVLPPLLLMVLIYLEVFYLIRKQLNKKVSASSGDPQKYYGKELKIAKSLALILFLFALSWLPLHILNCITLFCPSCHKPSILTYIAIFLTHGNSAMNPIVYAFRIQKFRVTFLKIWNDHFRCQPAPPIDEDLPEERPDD
Procedure, shortened: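 hA1 CHO membranes (50 µg protein) with 1 nM [³H]DPCPX in 50 mM Tris HCl pH 7.4, 120 min at 25 °C; nonspecific binding with 10 µM CHA; glass-fiber filtration, scintillation counting; % inhibition at 1 µM test compound.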

[2] = biological target: Adenosine receptor A2a (Homo sapiens) (UniProt P29274); assay: Displacement of [3H]ZM-241385 from human adenosine A2A receptor expressed in CHO cell membranes at 1 uM
Chain of Adenosine receptor A2a (Homo sapiens) (P29274 whole entry): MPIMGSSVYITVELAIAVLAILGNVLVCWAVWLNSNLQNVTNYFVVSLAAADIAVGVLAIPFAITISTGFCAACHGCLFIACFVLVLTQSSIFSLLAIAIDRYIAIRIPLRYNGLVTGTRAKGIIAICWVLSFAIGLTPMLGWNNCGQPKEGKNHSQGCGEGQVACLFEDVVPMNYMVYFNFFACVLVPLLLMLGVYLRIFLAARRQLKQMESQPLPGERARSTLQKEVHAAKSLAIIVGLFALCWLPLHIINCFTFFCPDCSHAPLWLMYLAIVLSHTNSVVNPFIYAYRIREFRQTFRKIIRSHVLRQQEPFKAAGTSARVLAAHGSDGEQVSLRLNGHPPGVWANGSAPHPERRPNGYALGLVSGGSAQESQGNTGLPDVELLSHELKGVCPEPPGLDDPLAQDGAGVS
Procedure, shortened: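 Binding of 1 nM [³H]ZM-241385 to hA2A CHO membranes (50 µg protein) in 50 mM Tris HCl, 10 mM MgCl₂, pH 7.4, 60 min at 4 °C; nonspecific binding with 1 µM ZM-241385; filtration and counting; % inhibition at 1 µM test compound.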

[3] = biological target: T2, Adenosine receptor A2b (Homo sapiens) (UniProt P29275); assay: Antagonist activity at human adenosine A2B receptor expressed in CHO cells assessed as inhibition of NECA-stimulated cAMP levels at 1 uM; type: functional, cell-based
T2 sequence (whole entry): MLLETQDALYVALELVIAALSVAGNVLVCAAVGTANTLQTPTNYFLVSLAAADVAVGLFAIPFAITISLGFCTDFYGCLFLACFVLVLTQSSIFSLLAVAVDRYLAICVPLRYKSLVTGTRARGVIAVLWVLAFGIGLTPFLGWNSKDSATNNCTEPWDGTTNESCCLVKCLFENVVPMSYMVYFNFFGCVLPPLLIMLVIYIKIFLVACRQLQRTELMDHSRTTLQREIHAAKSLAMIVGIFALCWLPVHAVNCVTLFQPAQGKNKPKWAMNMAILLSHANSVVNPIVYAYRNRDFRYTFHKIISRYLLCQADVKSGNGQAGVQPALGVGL
Procedure, shortened: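 Stably transfected hA2B CHO cells, 1 × 10⁶ cells/assay, preincubated 10 min at 37 °C, pH 7.4, with adenosine deaminase 2 IU/ml and Ro 20-1724 as phosphodiesterase inhibitor. Stimulated by 200 nM NECA; test compound at 1 µM. Stopped with cold 6% TCA; cAMP measured by [³H]cAMP competition protein binding with beef adrenal binding protein. Reported as % inhibition.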

[4] = biological target: T3, Adenosine receptor A3 (Homo sapiens) (UniProt P0DMS8); assay: Displacement of [125I]ABMECA from human adenosine A3 receptor expressed in CHO cell membranes at 1 uM
T3 sequence (whole entry): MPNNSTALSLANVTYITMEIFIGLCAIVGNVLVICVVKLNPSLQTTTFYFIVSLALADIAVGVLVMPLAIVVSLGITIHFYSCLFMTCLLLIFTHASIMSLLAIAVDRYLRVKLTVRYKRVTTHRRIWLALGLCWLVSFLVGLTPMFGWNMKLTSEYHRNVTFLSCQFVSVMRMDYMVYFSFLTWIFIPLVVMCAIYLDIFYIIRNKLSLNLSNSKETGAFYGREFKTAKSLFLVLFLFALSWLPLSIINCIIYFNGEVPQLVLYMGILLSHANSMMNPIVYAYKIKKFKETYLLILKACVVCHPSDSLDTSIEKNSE
Procedure, shortened: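 Competition at hA3 CHO membranes (50 µg protein) against 0.5 nM [¹²⁵I]AB-MECA, Tris HCl/MgCl₂/EDTA buffer pH 7.4, 120 min at 4 °C; nonspecific binding with 1 µM AB-MECA; test compound at 1 µM; % inhibition of binding.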

[5] = biological target: T4, Adenosine receptor A3 (Homo sapiens, UniProt P0DMS8); assay: Displacement of [125I]ABMECA from human adenosine A3 receptor expressed in CHO cell membranes
T4 sequence (P0DMS8 whole entry): T3 sequence (whole entry)
Procedure, shortened: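 hA3 CHO membranes, 50 µg protein, with 0.5 nM [¹²⁵I]AB-MECA in 50 mM Tris HCl, 10 mM MgCl₂, 1 mM EDTA, pH 7.4. At least 6–8 ligand concentrations, 120 min at 4 °C. Nonspecific binding with 1 µM AB-MECA. Filtration, counting. Ki via Cheng–Prusoff from IC50; means ± SEM of four assays, each in duplicate.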

[6] = biological target: T4, Adenosine receptor A3; assay: Activity at human adenosine A3 receptor expressed in CHO cells assessed as antagonism of Cl-IB-MECA-inhibited cAMP production; type: functional, cell-based
Procedure, shortened: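 CHO cells stably expressing hA3, washed, trypsinized, 1 × 10⁶ cells/assay, preincubated 10 min at 37 °C in buffered salt–glucose medium (pH 7.4) with adenosine deaminase 2 IU/ml and Ro 20-1724. Forskolin 1 µM plus Cl-IB-MECA 100 nM. Stopped with cold 6% TCA, ether-extracted, cAMP by [³H]cAMP competition protein binding. IC50 from sigmoid nonlinear regression; means ± SEM of four experiments.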

Compound | Activity [1] [%] | Activity [2] [%] | inhibition [3] [%] | Activity [4] [%] | Ki [5] [nM] | IC50 [6] [nM]
COc1ccc(NC(=O)c2cc(N)nc3ccccc23)cc1 | 2 | 3 | 3 | 1 |  | 
COc1ccc(NC(=O)c2ccnc(NC(=O)c3ccccc3)n2)cc1 | 6 | 6 | 2 | 22 |  | 
Nc1nc(C(=O)NC2CCCCC2)c2ccccc2n1 | 2 | 3 | 1 | 21 |  | 
Nc1nc(C(=O)Nc2ccccc2)c2ccccc2n1 | 40 | 17 | 5 |  | 350 | 
Nc1cc(C(=O)Nc2ccccc2)c2ccccc2n1 | 1 | 2 | 5 | 6 |  | 
COc1ccc(NC(=O)c2ccnc(N(C(=O)c3ccccc3)C(=O)c3ccccc3)n2)cc1 | 5 | 1 | 3 | 14 |  | 
COc1ccc(NC(=O)c2ccnc(N)n2)cc1 | 3 | 6 | 3 | 15 |  | 
O=C(Nc1nc(C(=O)Nc2ccccc2)c2ccccc2n1)c1ccccc1 | 7 | 10 | 3 |  | 182 | 
CC(=O)Nc1nc(C(=O)Nc2ccccc2)c2ccccc2n1 | 25 | 7 | 5 |  | 25.3 | 140

More lines, now with the values ahead:

Activity [1] [%] | Activity [2] [%] | inhibition [3] [%] | Activity [4] [%] | Ki [5] [nM] | IC50 [6] [nM] | Compound
 |  |  |  | 19.5 | 125 | COc1ccc(NC(=O)c2[nH]c(=O)nc3ccccc23)cc1
8 | 6 | 23 |  | 87.5 |  | COc1ccc(NC(=O)c2nc(N)nc3ccccc23)cc1
22 | 1 | 4 |  |  |  | O=C(Nc1ccccc1)c1nc(=O)[nH]c2ccccc12
4 | 1 | 3 | 26 |  |  | COc1ccc(NC(=O)c2cc(=O)[nH]c3ccccc23)cc1
3 | 1 | 2 |  |  |  | O=C(Nc1ccc(Br)cc1)c1nc(=O)[nH]c2ccccc12
21 | 2 | 2 |  |  |  | Cc1ccc(NC(=O)c2nc(=O)[nH]c3ccccc23)cc1
 |  |  |  | 50 | 238 | O=C(Nc1ccccc1)c1[nH]c(=O)nc2ccccc12
 |  |  |  | 26.7 |  | Cc1ccc(NC(=O)c2[nH]c(=O)nc3ccccc23)cc1
1 | 1 | 2 | 38 |  |  | O=C(Nc1ccccc1)c1cc(=O)[nH]c2ccccc12
3 | 5 | 4 |  | 98.3 |  | Cc1ccc(NC(=O)c2nc(N)nc3ccccc23)cc1
4 | 1 | 9 |  |  |  | COc1ccc(NC(=O)c2nc(=O)[nH]c3ccccc23)cc1
 |  |  |  | 27.2 |  | O=C(Nc1ccc(Br)cc1)c1[nH]c(=O)nc2ccccc12
1 | 1 | 2 |  | 550 |  | Nc1nc(C(=O)Nc2ccc(Br)cc2)c2ccccc2n1

— ChEMBL document CHEMBL1138345, “Scouting human A3 adenosine receptor antagonist binding mode using a molecular simplification approach: from triazoloquinoxaline to a pyrimidine skeleton as a key study” (J Med Chem, 2007)
